Results: ChEMBL document CHEMBL1140225, “Design of annulated pyrazoles as inhibitors of HIV-1 reverse transcriptase” (J Med Chem, 2008)

What was measured:
[1] = test system: Human immunodeficiency virus; test: Antiviral activity against wild type HIV HXB2 in human MT4 cells assessed as protection against virus-induced cell death after 5 days by MTT assay; type: functional, organism-based; details: Human immunodeficiency virus 1, MT4, 120 h
[2] = target: Human immunodeficiency virus type 1 reverse transcriptase (Human immunodeficiency virus 1, UniProt Q72547); test: Inhibition of RNA-dependent DNA polymerase activity of wild type HIV1 reverse transcriptase by SPA
[3] = test system: Human immunodeficiency virus; test: Antiviral activity against […] HIV HXB2 with reverse transcriptase […]/Tyr181Cys mutation in human MT4 cells assessed as protection against virus-induced cell death after 5 days by MTT assay; type: functional, organism-based; details: Human immunodeficiency virus 1, MT4, 120 h
[4] = target: Human immunodeficiency virus type 1 reverse transcriptase (Human immunodeficiency virus 1, UniProt Q72547, K103N/Y181C); test: Inhibition of RNA-dependent DNA polymerase activity of HIV1 reverse transcriptase Lys103Asn/Tyr181Cys mutant by SPA
[5] = Half life in dog at 0.5 mg/kg, iv; details: in vivo
[6] = Half life in rat at 0.5 mg/kg, iv; details: in vivo
[7] = test system: Human immunodeficiency virus; test: Antiviral activity against NNRTI-resistant HIV HXB2 isolate 20 with reverse transcriptase K103, Y181 mutation in human MT4 cells assessed as protection against virus-induced cell death after 5 days by MTT assay; type: functional, organism-based; details: Human immunodeficiency virus 1, MT4, 120 h
[8] = test system: Human immunodeficiency virus; test: Antiviral activity against NNRTI-resistant HIV HXB2 isolate 16 with reverse transcriptase K103, P225 mutation in human MT4 cells assessed as protection against virus-induced cell death after 5 days by MTT assay; type: functional, organism-based; details: Human immunodeficiency virus 1, MT4, 120 h
[9] = test system: Human immunodeficiency virus; test: Antiviral activity against NNRTI-resistant HIV HXB2 with reverse transcriptase 103N mutation in human MT4 cells assessed as protection against virus-induced cell death after 5 days by MTT assay; type: functional, organism-based; details: Human immunodeficiency virus 1, MT4, 120 h
How it was run: (§1)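 MT4 cells in log-phase growth (2 × 10⁶) infected with HXB2-strain HIV at 0.0001 infectious units/cell for 1 h at 37 °C, washed in PBS, then plated at 3.5 × 10⁴ cells/well. Serial 2-fold dilutions, four replicates, final 625-1.22 nM, in RPMI 1640/10% FCS. Incubated 5 days at 37 °C, 5% CO₂. MTT added for 2 h, absorbance read at 540/690 nm. % protection vs uninfected and virus controls; IC50 taken from plot against log concentration.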

[10] = test system: Human immunodeficiency virus; test: Antiviral activity against NNRTI-resistant HIV HXB2 isolate 29 with reverse transcriptase K103, Y181 mutation in human MT4 cells assessed as protection against virus-induced cell death after 5 days by MTT assay; type: functional, organism-based; details: Human immunodeficiency virus 1, MT4, 120 h
[11] = Clearance in rat at 0.5 mg/kg, iv; details: in vivo
[12] = test system: Human immunodeficiency virus; test: Antiviral activity against NNRTI-resistant HIV HXB2 with reverse transcriptase 225H mutation in human MT4 cells assessed as protection against virus-induced cell death after 5 days by MTT assay; type: functional, organism-based; details: Human immunodeficiency virus 1, MT4; how it was run: as §1
[13] = Half life in monkey at 0.5 mg/kg, iv; details: rhesus monkey, in vivo
[14] = test system: Human immunodeficiency virus; test: Antiviral activity against NNRTI-resistant HIV HXB2 with reverse transcriptase 188H mutation in human MT4 cells assessed as protection against virus-induced cell death after 5 days by MTT assay; type: functional, organism-based; details: Human immunodeficiency virus 1, MT4; how it was run: as §1
[15] = Clearance in monkey at 0.5 mg/kg, iv; details: rhesus monkey, in vivo
[16] = test system: Human immunodeficiency virus; test: Antiviral activity against NNRTI-resistant HIV HXB2 with reverse transcriptase 138K mutation in human MT4 cells assessed as protection against virus-induced cell death after 5 days by MTT assay; type: functional, organism-based; details: Human immunodeficiency virus 1, MT4, 120 h; how it was run: as §1
[17] = Clearance in dog at 0.5 mg/kg, iv; details: in vivo
[18] = Volume of distribution at steady state in rat at 0.5 mg/kg, iv; details: in vivo, read-out: Vdss
[19] = Volume of distribution at steady state in dog at 0.5 mg/kg, iv; details: in vivo, read-out: Vdss
[20] = Volume of distribution at steady state in monkey at 0.5 mg/kg, iv; details: rhesus monkey, in vivo, read-out: Vdss
[21] = test system: Human immunodeficiency virus; test: Antiviral activity against NNRTI-resistant HIV HXB2 with reverse transcriptase 101E mutation in human MT4 cells assessed as protection against virus-induced cell death after 5 days by MTT assay; type: functional, organism-based; details: Human immunodeficiency virus 1, MT4, 120 h; how it was run: as §1
[22] = test system: Human immunodeficiency virus; test: Antiviral activity against NNRTI-resistant HIV HXB2 with reverse transcriptase 100I mutation in human MT4 cells assessed as protection against virus-induced cell death after 5 days by MTT assay; type: functional, organism-based; details: Human immunodeficiency virus 1, MT4, 120 h; how it was run: as §1
[23] = test system: Human immunodeficiency virus; test: Antiviral activity against NNRTI-resistant HIV HXB2 with reverse transcriptase 190S mutation in human MT4 cells assessed as protection against virus-induced cell death after 5 days by MTT assay; type: functional, organism-based; details: Human immunodeficiency virus 1, MT4, 120 h; how it was run: as §1
[24] = test system: Human immunodeficiency virus; test: Antiviral activity against NNRTI-resistant HIV HXB2 isolate 21 with reverse transcriptase K103, V179, Y181 mutation in human MT4 cells assessed as protection against virus-induced cell death after 5 days by MTT assay; type: functional, organism-based; details: Human immunodeficiency virus 1, MT4, 120 h
[25] = test system: Human immunodeficiency virus; test: Antiviral activity against wild type HIV HXB2 in human MT4 cells assessed as protection against virus-induced cell death after 5 days by MTT assay in presence of 40% human serum; type: functional, organism-based; details: Human immunodeficiency virus 1, MT4, 120 h
[26] = test system: Human immunodeficiency virus; test: Antiviral activity against NNRTI-resistant HIV HXB2 isolate 17 with reverse transcriptase A98, K103, Y181 mutation in human MT4 cells assessed as protection against virus-induced cell death after 5 days by MTT assay; type: functional, organism-based; details: Human immunodeficiency virus 1, MT4, 120 h
[27] = test system: Human immunodeficiency virus; test: Antiviral activity against NNRTI-resistant HIV HXB2 with reverse transcriptase 106A mutation in human MT4 cells assessed as protection against virus-induced cell death after 5 days by MTT assay; type: functional, organism-based; details: Human immunodeficiency virus 1, MT4, 120 h; how it was run: as §1
[28] = target: Human immunodeficiency virus type 1 reverse transcriptase (Human immunodeficiency virus 1, UniProt Q72547, K103N); test: Inhibition of RNA-dependent DNA polymerase activity of HIV1 reverse transcriptase Lys103Asn mutant by SPA
[29] = Inhibition of RNA-dependent DNA polymerase activity of HIV1 reverse transcriptase Tyr181Cys mutant by SPA; set-up: species or system Human immunodeficiency virus 1
How it was run: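 Purified recombinant RT (1-3 nM final) with 18nt biotinylated DNA primer (32 nM) on a 47nt RNA template (64 nM). Run 30 min at 30 °C, stopped with EDTA, product captured on streptavidin SPA beads. IC50 by sigmoidal regression.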

[30] = test system: Human immunodeficiency virus; test: Antiviral activity against NNRTI-resistant HIV HXB2 with reverse transcriptase 108I mutation in human MT4 cells assessed as protection against virus-induced cell death after 5 days by MTT assay; type: functional, organism-based; details: Human immunodeficiency virus 1, MT4, 120 h; how it was run: as §1
[31] = test system: Human immunodeficiency virus; test: Antiviral activity against NNRTI-resistant HIV HXB2 with reverse transcriptase 236L mutation in human MT4 cells assessed as protection against virus-induced cell death after 5 days by MTT assay; type: functional, organism-based; details: Human immunodeficiency virus 1, MT4, 120 h; how it was run: as §1
[32] = test system: Human immunodeficiency virus; test: Antiviral activity against NNRTI-resistant HIV HXB2 with reverse transcriptase 179D mutation in human MT4 cells assessed as protection against virus-induced cell death after 5 days by MTT assay; type: functional, organism-based; details: Human immunodeficiency virus 1, MT4, 120 h; how it was run: as §1
[33] = test system: Human immunodeficiency virus; test: Antiviral activity against NNRTI-resistant HIV HXB2 with reverse transcriptase 181I mutation in human MT4 cells assessed as protection against virus-induced cell death after 5 days by MTT assay; type: functional, organism-based; details: Human immunodeficiency virus 1, MT4, 120 h; how it was run: as §1
[34] = test system: Human immunodeficiency virus; test: Antiviral activity against NNRTI-resistant HIV HXB2 with reverse transcriptase 227L mutation in human MT4 cells assessed as protection against virus-induced cell death after 5 days by MTT assay; type: functional, organism-based; details: Human immunodeficiency virus 1, MT4, 120 h; how it was run: as §1
[35] = test system: Human immunodeficiency virus; test: Antiviral activity against NNRTI-resistant HIV HXB2 with reverse transcriptase 190A mutation in human MT4 cells assessed as protection against virus-induced cell death after 5 days by MTT assay; type: functional, organism-based; details: Human immunodeficiency virus 1, MT4, 120 h; how it was run: as §1
[36] = test system: Human immunodeficiency virus; test: Antiviral activity against NNRTI-resistant HIV HXB2 with reverse transcriptase 181C mutation in human MT4 cells assessed as protection against virus-induced cell death after 5 days by MTT assay; type: functional, organism-based; details: Human immunodeficiency virus 1, MT4, 120 h; how it was run: as §1

Compound `N#Cc1cc(Cl)cc(Oc2c(Br)ccc(Cc3n[nH]c4ncccc34)c2F)c1` has an EC50 [1] of 1 nM, an IC50 [2] of 8 nM and an EC50 [3] of 12 nM.

For `N#Cc1cc(Cl)cc(Oc2c(Br)ccc(Cc3n[nH]c4nccnc34)c2F)c1`, the IC50 [4] was 14 nM, the EC50 [1] was < 25 nM and the IC50 [2] was 3 nM. For the same compound, the EC50 [3] was > 100 nM.

For `Cn1ccc2c(Cc3ccc(Br)c(Oc4cc(Cl)cc(C#N)c4)c3F)n[nH]c2c1=O`, the IC50 [4] was 12 nM, the EC50 [1] was 4 nM and the IC50 [2] was 8 nM. It also gave an EC50 [3] of 97 nM.

Work on `N#Cc1cc(Cl)cc(Oc2c(Br)ccc(Cc3n[nH]c4c(N)cccc34)c2F)c1` yielded an IC50 [4] of 22 nM, an EC50 [1] of 8 nM and an IC50 [2] of 24 nM. It also gave an EC50 [3] of 84 nM.

For `N#Cc1cc(Cl)cc(Oc2c(Cl)ccc(Cc3n[nH]c4nnccc34)c2F)c1`, the half-life [5] was 5.6 h, the half-life [6] was 4.2 h and the IC50 [7] was 4 nM. For the same compound, the IC50 [8] was 3 nM, the EC50 [9] was < 1 nM and the EC50 [1] was 1 nM. The IC50 [10] was 2 nM, the clearance [11] was 2.9 mL/min/kg and the EC50 [12] was < 1 nM. The half-life [13] was 12.2 h, the EC50 [14] was < 1 nM and the clearance [15] was 1.3 mL/min/kg. It also gave an EC50 [16] of 2 nM, a clearance [17] of 4.6 mL/min/kg and a Vd [18] of 0.91 L/kg. For the same compound, the Vd [19] was 0.99 L/kg, the Vd [20] was 1.21 L/kg and the EC50 [21] was 2 nM. For the same compound, the EC50 [22] was < 1 nM, the EC50 [23] was < 1 nM and the IC50 [24] was 3 nM. The EC50 [25] was 5 nM, the IC50 [26] was 5 nM and the EC50 [27] was 2 nM.

For `Cc1cc(C#N)cc(Oc2ccc(Cc3n[nH]c4nnccc34)cc2Br)c1`, the EC50 [1] was 17 nM, the IC50 [28] was 120 nM and the EC50 [3] was > 100 nM. The IC50 [29] was 800 nM.

`N#Cc1cc(Cl)cc(Oc2c(Br)ccc(Cc3n[nH]c4cnccc34)c2F)c1` gave an IC50 [4] of 9 nM, an EC50 [1] of 2 nM and an IC50 [2] of 5 nM. It also gave an EC50 [3] of 18 nM.

`N#Cc1cc(C#N)cc(Oc2c(Br)ccc(Cc3n[nH]c4nnccc34)c2F)c1` gave an EC50 [1] of 1 nM and an EC50 [3] of 3 nM.

For `N#Cc1cc(Cl)cc(Oc2c(Br)ccc(Cc3n[nH]c4c(C#N)cccc34)c2F)c1`, the IC50 [4] was 15 nM, the EC50 [1] was 5 nM and the IC50 [2] was 24 nM. It also gave an EC50 [3] of 53 nM.

With `O=C1Nc2ccc(Cl)cc2[C@@](C#CC2CC2)(C(F)(F)F)O1` [EFAVIRENZ] the EC50 [30] was 3 nM, the EC50 [9] was 66 nM and the EC50 [31] was < 1 nM. It also gave an EC50 [12] of 1 nM, an EC50 [14] of 4 nM and an EC50 [16] of 2 nM. For the same compound, the EC50 [21] was 12 nM, the EC50 [22] was 7 nM and the EC50 [32] was 8 nM. For the same compound, the EC50 [33] was 2 nM, the EC50 [23] was > 100 nM and the EC50 [34] was 1 nM. For the same compound, the EC50 [35] was 6 nM, the EC50 [36] was 3 nM and the EC50 [25] was 18 nM. The EC50 [27] was 6 nM.

Compound `Cc1cc(C#N)cc(C)c1Oc1nc(Nc2ccc(C#N)cc2)nc(N)c1Br` [ETRAVIRINE] has an IC50 [7] of 7 nM, an IC50 [8] of 1 nM and an IC50 [10] of 3 nM. It also gave an IC50 [24] of 17 nM and an IC50 [26] of 14 nM.
